# Article PMC5908721 (Journal of medicinal chemistry, 2018)
# pIC50: −log10 of the molar value.
# Columns and labels:
# HDAC2 [1] = target: T1, HDAC2 (Homo sapiens, UniProt Q92769); experiment: Recombinant HDAC Vmax study; assay type: biochemical; conditions: 2 h preincubation
# Method in brief: (§1)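 Recombinant human HDAC is incubated with inhibitor dilutions in HDAC buffer for 2 h at 30 °C. Serially diluted Boc-Lys(acetyl)-AMC is then added. After 2 h, the reaction is quenched with trypsin (5 mg/mL) plus 1 μM TSA solution, and fluorescence is read at 360/460 nm. Vmax and Km come from a Michaelis–Menten fit, and Lineweaver–Burk double-reciprocal plots are derived from them.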
# HDAC1 [2] = target: T2, HDAC1 (Homo sapiens, UniProt Q13547); experiment: Recombinant HDAC Vmax study; assay type: biochemical; conditions: 2 h preincubation
# HDAC3 [3] = target: T3, HDAC3 (Homo sapiens, UniProt O15379); experiment: In vitro HDACs inhibition fluorescence assay, HDAC3; assay type: biochemical; conditions: preincubation 15, 30, 60, 90 min
# HDAC2 [4] = target: T1, HDAC2; experiment: In vitro HDACs inhibition fluorescence assay, HDAC2; assay type: biochemical; conditions: preincubation 15, 30, 60, 90 min
# Method in brief: (§2)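 Recombinant HDAC enzyme is preincubated with serial test-compound concentrations at 30 °C for 15, 30, 60 or 90 min. Boc-Lys(acetyl)-AMC is added for 2 h at 30 °C. The reaction is stopped with a trypsin/trichostatin A developer, and fluorescence is read after 30 min (ex 360/em 460 nm). Inhibition is taken relative to control wells, and IC50 comes from a variable-slope log(inhibitor)–normalized response fit.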
# HDAC1 [5] = target: T2, HDAC1; experiment: In vitro HDACs inhibition fluorescence assay, HDAC1; assay type: biochemical; conditions: preincubation 15, 30, 60, 90 min
# Method in brief: as §2
# HDAC3 [6] = target: T3, HDAC3; experiment: Recombinant HDAC Vmax study; assay type: biochemical; conditions: 2 h preincubation
# Method in brief: as §1
# PC-3 cells [7] = experiment: Western blot analysis in PC-3 cells; assay type: cell-based; conditions: PC-3, 24 h
# Method in brief: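 PC-3 cells (300,000 per well, six-well) grown 12 h, then given test compound at 1 and 2 μM for 24 h; 5 μM reference HDAC inhibitor as positive control. RIPA lysates were sonicated, cleared at 4 °C, and BCA-normalised. Proteins were separated on 4–12% Bis-Tris gels in MES buffer. Primary antibodies were used at 1/1000 overnight at 4 °C, with actin as loading control. Representative of n ≥ 2 experiments.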
# MV4-11 cells [8] = experiment: MV4-11 EC50 analysis / cell viability; assay type: cell-based
# PC-3 cells [9] = experiment: PC-3 cell morphology, phase-contrast light microscope; assay type: cell-based; conditions: 48 h
# Method in brief: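 PC-3 cells in culture flasks are exposed for 48 h to 2 or 10 μM test compound or DMSO vehicle. Cell morphology and attachment are then examined by phase-contrast light microscopy (n ≥ 2).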
# MMP-2/MMP-9 = MMP-2/MMP-9 inhibitory activity; assay type: biochemical; conditions: read-out: MMP-2/MMP-9, no inhibition at concentrations up to
# Method in brief: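 Gelatinase (MMP-2/MMP-9) fluorogenic kit assay. Test compound is added as a 100 μM solution (before mixing), alongside a 40 μM reference MMP inhibitor. Enzyme diluted in activation buffer is added for 10–15 min, then substrate. The mix is incubated at 37 °C for 2 h, and fluorescence is read at ex 320/em 405 nm.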
# APN/CD13 = target: T4, APN/CD13 (Sus scrofa, UniProt P15145); experiment: CD13 inhibition assay; assay type: biochemical, porcine
# T4 sequence (P15145 1-963): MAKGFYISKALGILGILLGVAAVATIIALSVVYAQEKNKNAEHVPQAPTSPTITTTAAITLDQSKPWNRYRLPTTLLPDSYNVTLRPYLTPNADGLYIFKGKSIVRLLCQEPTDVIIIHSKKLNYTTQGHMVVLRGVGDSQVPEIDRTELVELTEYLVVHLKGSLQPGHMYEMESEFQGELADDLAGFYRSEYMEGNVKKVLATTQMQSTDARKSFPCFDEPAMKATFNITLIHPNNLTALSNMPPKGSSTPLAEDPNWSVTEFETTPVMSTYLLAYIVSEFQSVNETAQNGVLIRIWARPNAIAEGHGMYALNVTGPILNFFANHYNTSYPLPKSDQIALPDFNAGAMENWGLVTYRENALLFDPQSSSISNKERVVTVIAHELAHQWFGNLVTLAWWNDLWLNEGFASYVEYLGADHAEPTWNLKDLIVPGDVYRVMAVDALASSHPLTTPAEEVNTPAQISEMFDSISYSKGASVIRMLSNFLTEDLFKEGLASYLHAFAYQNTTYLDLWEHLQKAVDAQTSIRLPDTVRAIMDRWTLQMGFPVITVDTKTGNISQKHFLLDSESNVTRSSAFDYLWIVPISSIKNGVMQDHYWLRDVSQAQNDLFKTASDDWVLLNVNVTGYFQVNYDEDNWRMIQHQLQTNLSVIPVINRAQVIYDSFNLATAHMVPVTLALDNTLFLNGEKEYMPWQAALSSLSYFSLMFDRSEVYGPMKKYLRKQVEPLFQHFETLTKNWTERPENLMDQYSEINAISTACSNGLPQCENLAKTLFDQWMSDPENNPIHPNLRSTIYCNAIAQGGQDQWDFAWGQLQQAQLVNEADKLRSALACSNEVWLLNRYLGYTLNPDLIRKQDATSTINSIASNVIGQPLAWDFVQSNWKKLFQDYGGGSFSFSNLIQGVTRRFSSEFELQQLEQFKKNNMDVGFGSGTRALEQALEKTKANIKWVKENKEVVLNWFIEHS
# Method in brief: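 Porcine kidney microsomal aminopeptidase (CD13) is added to test compound at various concentrations. After 5 min, L-leucine-p-nitroanilide substrate is added, and the mix is incubated at 37 °C for 30 min. Absorbance is then read at 405 nm.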
# MV4-11 cells [10] = experiment: Western blot analysis in MV4-11 cells; assay type: cell-based; conditions: for Level of HDAC6: ≥0.5 μM 13e or 5 μM SAHA
# Method in brief: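 MV4-11 cells (1,500,000/well) are grown 12 h, then treated with test compound, mainly for 24 h (0.25–2 μM; 5 μM SAHA as reference). For p53, 0.5 μM is given for 6 or 12 h, and bortezomib is co-treated for 6 h. Cells are lysed in RIPA, sonicated, centrifuged, BCA-normalized, and run on 4–12% Bis-Tris gels. Blots are probed overnight at 4 °C with primary antibodies (1/1000), with actin as loading control (n ≥ 2).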
# PC-3 cells [11] = experiment: PC-3 EC50 analysis / cell viability; assay type: cell-based; conditions: 24 and 48 h
# PC-3 cells [12] = experiment: Cell cycle analysis in PC-3 cells; assay type: cell-based; conditions: PC-3, 24 h
# Method in brief: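 PC-3 cells (300,000/well) are grown 12 h, then treated with test compound at various concentrations for 24 h. Cells are harvested, PBS-washed, fixed overnight in 75% cold ethanol at 4 °C, and washed in cold PBS. They are then treated with RNase A at 37 °C for 30 min and stained with propidium iodide (50 μg/mL in PBS) for 30 min at 4 °C. DNA content is read by flow cytometry (n ≥ 2).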
# MV4-11 cells [13] = experiment: Cell cycle analysis in MV4-11 cells; assay type: cell-based; conditions: MV4-11, 24 h
# Method in brief: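 MV4-11 cells plated at 1,500,000 per well in six-well plates, grown 12 h, then exposed to test compound for 24 h. Cells were PBS-washed, fixed overnight at 4 °C in cold 75% ethanol, and washed twice in cold PBS. They were RNase A-treated at 37 °C for 30 min, stained with 50 μg/mL propidium iodide (30 min, 4 °C), and analysed by flow cytometry. Representative of n ≥ 2 experiments.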
# [14] = clinical use; cited from earlier work
# T1 sequence (Q92769 whole entry): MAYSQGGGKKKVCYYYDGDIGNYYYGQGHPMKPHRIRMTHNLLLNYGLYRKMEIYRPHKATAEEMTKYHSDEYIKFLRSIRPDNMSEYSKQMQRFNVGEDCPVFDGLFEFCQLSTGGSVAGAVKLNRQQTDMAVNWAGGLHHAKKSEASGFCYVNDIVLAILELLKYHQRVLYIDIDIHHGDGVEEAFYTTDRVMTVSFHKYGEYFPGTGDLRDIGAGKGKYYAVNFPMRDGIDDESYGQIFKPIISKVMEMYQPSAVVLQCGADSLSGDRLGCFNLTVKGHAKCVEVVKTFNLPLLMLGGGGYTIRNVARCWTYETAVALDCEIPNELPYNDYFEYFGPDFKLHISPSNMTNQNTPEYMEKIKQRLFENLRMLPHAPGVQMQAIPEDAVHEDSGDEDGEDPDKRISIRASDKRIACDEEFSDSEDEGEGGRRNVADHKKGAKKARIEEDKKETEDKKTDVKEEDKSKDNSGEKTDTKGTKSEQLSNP
# T3 sequence (O15379 whole entry): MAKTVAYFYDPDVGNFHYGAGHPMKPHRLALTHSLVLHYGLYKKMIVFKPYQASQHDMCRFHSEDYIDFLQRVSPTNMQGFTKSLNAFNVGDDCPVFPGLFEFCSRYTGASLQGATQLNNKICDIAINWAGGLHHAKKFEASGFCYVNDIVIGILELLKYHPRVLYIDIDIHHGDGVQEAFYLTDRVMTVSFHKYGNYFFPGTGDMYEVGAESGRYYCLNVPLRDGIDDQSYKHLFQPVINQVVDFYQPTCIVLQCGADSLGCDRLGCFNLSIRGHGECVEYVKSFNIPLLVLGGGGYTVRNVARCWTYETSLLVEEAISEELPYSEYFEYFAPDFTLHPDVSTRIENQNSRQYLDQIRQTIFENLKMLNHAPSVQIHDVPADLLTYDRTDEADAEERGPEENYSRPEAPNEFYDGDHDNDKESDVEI
# T3 sequence (Q9Y618 395-489 partner limits assumed): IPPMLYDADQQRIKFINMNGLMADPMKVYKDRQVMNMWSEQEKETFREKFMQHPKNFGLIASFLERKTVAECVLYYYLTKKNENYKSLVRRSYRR
# T2 sequence (Q13547 whole entry): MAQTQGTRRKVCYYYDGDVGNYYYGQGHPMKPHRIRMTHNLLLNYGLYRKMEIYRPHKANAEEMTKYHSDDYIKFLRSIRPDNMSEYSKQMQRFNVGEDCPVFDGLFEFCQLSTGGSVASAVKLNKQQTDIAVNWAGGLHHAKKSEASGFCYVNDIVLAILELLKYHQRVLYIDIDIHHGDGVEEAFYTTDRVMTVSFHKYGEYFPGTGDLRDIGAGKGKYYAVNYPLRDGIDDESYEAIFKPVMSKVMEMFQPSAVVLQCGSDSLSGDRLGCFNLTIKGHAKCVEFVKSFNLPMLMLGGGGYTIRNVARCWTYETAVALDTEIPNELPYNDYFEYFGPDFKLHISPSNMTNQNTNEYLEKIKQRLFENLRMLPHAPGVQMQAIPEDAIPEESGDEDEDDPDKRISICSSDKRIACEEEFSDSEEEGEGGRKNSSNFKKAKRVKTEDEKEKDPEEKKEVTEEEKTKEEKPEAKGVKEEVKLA
smiles,measurement,setting,value
"COc1ccc(C(=O)N[C@@H](Cc2c[nH]c3ccccc23)C(=O)NCc2ccc(C(=O)Nc3ccccc3N)cc2)cc1 [Compound 11a, (S)-4-((3-(1H-indol-3-yl)-2-(4-methoxybenzamido)propanamido)-methyl)-N-(2-aminophenyl)benzamide, reference compound]",Type of inhibition of HDAC2 (Lineweaver-Burke analysis),HDAC2 [1],mixed-type inhibition
same,Type of inhibition of HDAC1 (Lineweaver-Burke analysis),HDAC1 [2],competitive inhibition
same,Time dependence of HDAC3 inhibition,HDAC3 [3],time-dependent inhibition
same,Time dependence of HDAC2 inhibition,HDAC2 [4],time-dependent inhibition
same,Time dependence of HDAC1 inhibition,HDAC1 [5],time-dependent inhibition
same,Type of inhibition of HDAC3 (Lineweaver-Burke analysis),HDAC3 [6],mixed-type inhibition
"CCCNNC(=O)c1ccc(CNC(=O)[C@H](Cc2c[nH]c3ccccc23)NC(=O)c2ccc(OC)cc2)cc1 [Compound 13b, (S)-N-(3-(1H-Indol-3-yl)-1-oxo-1-((4-(2-propylhydrazine-1-carbonyl)benzyl)amino)propan-2-yl)-4-methoxybenzamide]",Type of inhibition of HDAC2 (Lineweaver-Burke analysis),HDAC2 [1],mixed inhibition
same,Type of inhibition of HDAC1 (Lineweaver-Burke analysis),HDAC1 [2],mixed inhibition
same,Time dependence of HDAC3 inhibition,HDAC3 [3],time-dependent inhibition
same,Time dependence of HDAC2 inhibition,HDAC2 [4],time-dependent inhibition
same,Time dependence of HDAC1 inhibition,HDAC1 [5],time-dependent inhibition
same,Type of inhibition of HDAC3 (Lineweaver-Burke analysis),HDAC3 [6],mixed inhibition
"CCCNNC(=O)c1ccc(NC(=O)[C@H](Cc2c[nH]c3ccccc23)NC(=O)c2ccc(OC)cc2)cc1 [Compound 13e, (S)-N-(3-(1H-Indol-3-yl)-1-oxo-1-((4-(2-propylhydrazine-1-carbonyl)phenyl)amino)propan-2-yl)-4-methoxybenzamide]",HDAC1 level,PC-3 cells [7],did not induce down-regulation of class I HDAC1
same,Cleavage of pro-caspase3 / PARP (apoptosis),PC-3 cells [7]; 1 and 2 μM,no observed cleavage of pro-caspase3 or PARP
same,HDAC6 level and acetylated tubulin level,PC-3 cells [7]; 1 and 2 μM,did not induce down-regulation of HDAC6 nor increase the level of acetylated tubulin
same,Viable MV4-11 cell population over time (resorufin fluorescence),"MV4-11 cells [8]; 10 and 2 μM, 24 and 48 h",decreased with time
same,MV4-11 cell death,MV4-11 cells [8]; 48 h treatment at high concentration,almost all MV4-11 cells were dead
same,"MV4-11 antiproliferative activity, times higher than 13b",MV4-11 cells [8]; vs 13b,4.1 times
same,PC-3 cell morphology,PC-3 cells [9]; 2 μM,did not obviously affect cell morphology
same,PC-3 cell morphology,PC-3 cells [9]; 10 μM,cells were still alive and attached to the culture flask
same,pIC50,MMP-2/MMP-9,< 4.30
same,pIC50,APN/CD13,< 4.30
same,Treatment time required for HDAC6 repression,MV4-11 cells [10]; MV4-11,more than 12 h
same,Time to degradation of p53,"MV4-11 cells [10]; MV4-11, 0.5 μM",≤ 6 h
same,HDAC1 level,"MV4-11 cells [10]; MV4-11, 24 h",did not induce down-regulation of class I HDAC1
same,Level of acetyl-tubulin,"MV4-11 cells [10]; MV4-11, 24 h",increased
same,Level of acetylated histone H3,"MV4-11 cells [10]; MV4-11, 24 h, 0.25-2 μM",markedly increase
same,Level of acetylated histone H4,"MV4-11 cells [10]; MV4-11, 24 h, 0.25-2 μM",markedly increase
same,Cleavage of pro-caspase3 / PARP (apoptosis),"MV4-11 cells [10]; MV4-11, 24 h, 1 and 2 μM",caused the cleavage of inactive pro-caspase3
same,Level of HDAC6,"MV4-11 cells [10]; MV4-11, 24 h",nearly absent
same,Viable PC-3 cell population over time (resorufin fluorescence),PC-3 cells [11]; 2 μM,slightly increased
same,Viable PC-3 cell population over time (resorufin fluorescence),PC-3 cells [11]; 10 μM,remained unchanged
same,Cell cycle effect,PC-3 cells [12],triggered G2/M arrest
same,Cell cycle effect,MV4-11 cells [13],induced G1/S and sub-G1 cell cycle arrest
"O=C(CCCCCCC(=O)Nc1ccccc1)NO [SAHA, vorinostat, reference compound]",Level of HDAC6,"MV4-11 cells [10]; MV4-11, 24 h",nearly absent
"CC(C)C[C@H](NC(=O)[C@H](Cc1ccccc1)NC(=O)c1cnccn1)B(O)O [bortezomib, reference compound]",Effect on p53 degradation upon hydrazide HDAC inhibitor treatment,"MV4-11 cells [10]; MV4-11, 6 h treatment",blocks this degradation
NNC(=O)c1ccncc1 [isoniazid],Rate of hepatotoxicity,[14],0.5–2%
same,Rate of lethal hepatotoxicity,[14],1/25000
